ChEMBL document CHEMBL5705905, “Pharmacological targeting of kinases MST1 and MST2 augments tissue repair and regeneration” (Sci Transl Med, 2016)
Activity calls are given as the source filed them. The calls are words filed in the database; no cut-off is given here.

Columns and labels:
[1] = target: Cyclin-dependent kinase-like 3 (Homo sapiens) (UniProt Q8IVW4); assay: Inhibition of CDKL3 (unknown origin) assessed as remaining activity at 1 uM by Kinome scan method relative to control
In short: (§1)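 Active-site-dependent competition-binding profiling (KINOMEscan) at 1 μM against a 468-kinase panel; compound supplied from a 10 mM DMSO stock. Read-out is ctrl% = (test signal − positive control signal)/(negative control signal − positive control signal) × 100. DMSO is the negative control (100%) and a control compound the positive control (0%). Lower ctrl% means tighter binding.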

[2] = target: Tyrosine-protein kinase Fyn (Homo sapiens) (UniProt P06241); assay: Inhibition of FYN (unknown origin) assessed as remaining activity at 1 uM by Kinome scan method relative to control
Chain of Tyrosine-protein kinase Fyn (Homo sapiens) (P06241 2-537 limits assumed): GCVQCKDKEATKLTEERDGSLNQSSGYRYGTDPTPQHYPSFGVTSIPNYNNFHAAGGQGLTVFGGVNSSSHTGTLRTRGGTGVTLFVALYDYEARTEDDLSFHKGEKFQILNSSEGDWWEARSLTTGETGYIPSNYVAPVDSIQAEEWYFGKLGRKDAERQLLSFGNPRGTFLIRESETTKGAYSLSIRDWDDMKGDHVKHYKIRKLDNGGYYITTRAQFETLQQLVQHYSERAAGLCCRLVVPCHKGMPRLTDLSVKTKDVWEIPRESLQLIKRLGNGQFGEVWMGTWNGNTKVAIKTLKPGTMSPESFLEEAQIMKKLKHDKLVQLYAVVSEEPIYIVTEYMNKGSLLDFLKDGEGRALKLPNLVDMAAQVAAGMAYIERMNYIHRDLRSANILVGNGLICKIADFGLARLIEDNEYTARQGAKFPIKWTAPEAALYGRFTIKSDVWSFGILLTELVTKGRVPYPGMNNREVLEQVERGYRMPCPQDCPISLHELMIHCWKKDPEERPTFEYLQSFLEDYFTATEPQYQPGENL

[3] = system: Receptor-type tyrosine-protein kinase FLT3 (Homo sapiens), P36888 [D835V]; assay: Inhibition of FLT3 D835V mutant (unknown origin) assessed as remaining activity at 1 uM by Kinome scan method relative to control
[4] = target: Macrophage colony-stimulating factor 1 receptor (Homo sapiens) (UniProt P07333); assay: Inhibition of CSF1R (unknown origin) assessed as remaining activity at 1 uM by Kinome scan method relative to control; in short: as §1
Chain of Macrophage colony-stimulating factor 1 receptor (Homo sapiens) (P07333 whole entry): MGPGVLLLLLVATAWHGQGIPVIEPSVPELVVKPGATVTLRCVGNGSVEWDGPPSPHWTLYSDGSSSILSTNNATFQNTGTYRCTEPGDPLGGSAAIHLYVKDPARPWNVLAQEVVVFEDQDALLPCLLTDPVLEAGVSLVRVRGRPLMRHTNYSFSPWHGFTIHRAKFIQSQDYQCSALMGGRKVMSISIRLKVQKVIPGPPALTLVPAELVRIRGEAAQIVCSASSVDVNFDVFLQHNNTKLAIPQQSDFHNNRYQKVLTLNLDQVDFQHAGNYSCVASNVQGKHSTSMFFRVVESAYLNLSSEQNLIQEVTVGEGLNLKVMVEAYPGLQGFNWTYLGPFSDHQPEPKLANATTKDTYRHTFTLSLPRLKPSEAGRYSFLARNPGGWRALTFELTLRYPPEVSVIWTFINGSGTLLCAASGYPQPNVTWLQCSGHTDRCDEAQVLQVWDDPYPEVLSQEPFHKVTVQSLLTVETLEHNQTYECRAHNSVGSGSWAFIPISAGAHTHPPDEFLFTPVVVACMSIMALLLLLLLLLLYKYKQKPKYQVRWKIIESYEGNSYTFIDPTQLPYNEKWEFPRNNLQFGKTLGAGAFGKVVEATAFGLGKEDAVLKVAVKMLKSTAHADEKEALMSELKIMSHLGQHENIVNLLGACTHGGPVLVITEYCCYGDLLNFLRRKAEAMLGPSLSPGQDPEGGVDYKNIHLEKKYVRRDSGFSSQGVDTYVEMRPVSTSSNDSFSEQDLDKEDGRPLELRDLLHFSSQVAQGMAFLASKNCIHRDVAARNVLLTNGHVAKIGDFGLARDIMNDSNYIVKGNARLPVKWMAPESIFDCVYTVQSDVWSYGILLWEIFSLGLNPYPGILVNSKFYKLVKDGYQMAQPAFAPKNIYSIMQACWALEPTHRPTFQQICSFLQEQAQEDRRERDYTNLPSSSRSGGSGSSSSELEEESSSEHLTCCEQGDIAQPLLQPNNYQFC

[5] = system: Proto-oncogene tyrosine-protein kinase receptor Ret (Homo sapiens), P07949 [V804M]; assay: Inhibition of RET V804M (unknown origin) assessed as remaining activity at 1 uM by Kinome scan method relative to control
[6] = target: SRSF protein kinase 3 (Homo sapiens) (UniProt Q9UPE1); assay: Inhibition of SRPK3 (unknown origin) assessed as remaining activity at 1 uM by Kinome scan method relative to control
Chain of SRSF protein kinase 3 (Homo sapiens) (Q9UPE1 whole entry): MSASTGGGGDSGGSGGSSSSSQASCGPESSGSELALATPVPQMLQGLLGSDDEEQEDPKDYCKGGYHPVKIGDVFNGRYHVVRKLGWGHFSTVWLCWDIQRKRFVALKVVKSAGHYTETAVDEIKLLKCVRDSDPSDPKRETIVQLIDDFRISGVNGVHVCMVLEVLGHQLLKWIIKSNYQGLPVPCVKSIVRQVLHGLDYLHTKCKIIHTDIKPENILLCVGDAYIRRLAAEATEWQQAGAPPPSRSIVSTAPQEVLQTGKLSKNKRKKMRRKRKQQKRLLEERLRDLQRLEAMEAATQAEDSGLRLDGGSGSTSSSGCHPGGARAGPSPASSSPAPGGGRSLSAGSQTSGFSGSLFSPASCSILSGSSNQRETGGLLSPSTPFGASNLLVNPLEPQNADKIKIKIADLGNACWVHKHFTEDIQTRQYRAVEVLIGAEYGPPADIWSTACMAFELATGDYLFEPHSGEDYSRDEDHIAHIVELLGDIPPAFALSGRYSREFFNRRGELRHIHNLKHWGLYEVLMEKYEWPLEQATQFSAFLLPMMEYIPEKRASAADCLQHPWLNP

[7] = target: Serine/threonine-protein kinase Sgk3 (Homo sapiens) (UniProt Q96BR1); assay: Inhibition of SGK3 (unknown origin) assessed as remaining activity at 1 uM by Kinome scan method relative to control
[8] = target: LIM domain kinase 2 (Homo sapiens) (UniProt P53671); assay: Inhibition of LIMK2 (unknown origin) assessed as remaining activity at 1 uM by Kinome scan method relative to control
Chain of LIM domain kinase 2 (Homo sapiens) (P53671 whole entry, looked up, the tested form may be a part): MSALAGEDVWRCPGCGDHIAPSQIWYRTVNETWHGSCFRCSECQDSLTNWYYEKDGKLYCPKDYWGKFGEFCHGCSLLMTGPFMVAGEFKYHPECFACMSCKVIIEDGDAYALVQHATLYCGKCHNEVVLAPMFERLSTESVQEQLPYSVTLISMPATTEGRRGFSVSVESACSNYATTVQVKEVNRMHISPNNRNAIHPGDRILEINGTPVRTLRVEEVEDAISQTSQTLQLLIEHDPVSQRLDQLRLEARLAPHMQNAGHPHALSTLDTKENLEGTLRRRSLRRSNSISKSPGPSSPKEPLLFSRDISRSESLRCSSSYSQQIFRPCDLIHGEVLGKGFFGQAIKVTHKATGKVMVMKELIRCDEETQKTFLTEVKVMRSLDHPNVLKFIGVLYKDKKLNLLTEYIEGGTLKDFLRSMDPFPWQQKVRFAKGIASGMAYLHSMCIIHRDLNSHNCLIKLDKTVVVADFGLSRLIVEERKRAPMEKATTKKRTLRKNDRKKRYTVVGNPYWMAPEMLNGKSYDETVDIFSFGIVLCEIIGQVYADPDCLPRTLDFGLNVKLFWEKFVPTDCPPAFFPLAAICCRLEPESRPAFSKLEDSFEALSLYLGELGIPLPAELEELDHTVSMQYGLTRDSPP

[9] = target: TGF-beta receptor type-2 (Homo sapiens) (UniProt P37173); assay: Inhibition of TGFBR2 (unknown origin) assessed as remaining activity at 1 uM by Kinome scan method relative to control
Chain of TGF-beta receptor type-2 (Homo sapiens) (P37173 whole entry): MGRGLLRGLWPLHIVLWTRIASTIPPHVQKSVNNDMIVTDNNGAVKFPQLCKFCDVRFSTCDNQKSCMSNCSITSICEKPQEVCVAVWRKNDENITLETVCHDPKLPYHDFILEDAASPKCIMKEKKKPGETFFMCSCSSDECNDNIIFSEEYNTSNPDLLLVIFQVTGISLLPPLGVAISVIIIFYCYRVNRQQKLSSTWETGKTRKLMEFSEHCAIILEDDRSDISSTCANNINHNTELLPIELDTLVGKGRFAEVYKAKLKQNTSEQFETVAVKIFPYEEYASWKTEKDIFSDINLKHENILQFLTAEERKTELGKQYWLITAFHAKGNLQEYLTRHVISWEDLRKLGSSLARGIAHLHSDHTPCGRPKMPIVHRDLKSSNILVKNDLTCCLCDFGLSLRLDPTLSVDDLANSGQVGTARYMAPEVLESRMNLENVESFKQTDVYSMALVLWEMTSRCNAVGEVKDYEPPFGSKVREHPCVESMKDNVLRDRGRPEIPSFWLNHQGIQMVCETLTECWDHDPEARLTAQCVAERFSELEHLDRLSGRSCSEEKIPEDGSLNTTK

[10] = target: Tyrosine-protein kinase JAK1 (Homo sapiens, UniProt P23458); assay: Inhibition of JAK1 JH2domain-pseudokinase (unknown origin) in presence of ATP by enzymatic assay
[11] = system: HepG2; assay: Inhibition of Flag-tagged MST1 D109A mutant (unknown origin) in human HepG2 cells assessed as MOB1 phosphorylation level at 0.3 to 10 uM by immunoblot analysis; assay type: cell-based; conditions: dose 0.3-10 µM
[12] = target: Serine/threonine-protein kinase pim-1 (Homo sapiens) (UniProt P11309); assay: Inhibition of PIM1 (unknown origin) assessed as remaining activity at 1 uM by Kinome scan method relative to control
[13] = system: Tyrosine-protein kinase ABL1 (Homo sapiens), P00519 [F317L]; assay: Inhibition of phosphorylated ABL1 F317L mutant (unknown origin) assessed as remaining activity at 1 uM by Kinome scan method relative to control
[14] = target: Vascular endothelial growth factor receptor 1 (Homo sapiens) (UniProt P17948); assay: Inhibition of FLT1 (unknown origin) assessed as remaining activity at 1 uM by Kinome scan method relative to control
[15] = target: Serine/threonine-protein kinase 3 (Homo sapiens, UniProt Q13188, Y101F)
Chain of Serine/threonine-protein kinase 3 (Q13188 whole entry Y101F): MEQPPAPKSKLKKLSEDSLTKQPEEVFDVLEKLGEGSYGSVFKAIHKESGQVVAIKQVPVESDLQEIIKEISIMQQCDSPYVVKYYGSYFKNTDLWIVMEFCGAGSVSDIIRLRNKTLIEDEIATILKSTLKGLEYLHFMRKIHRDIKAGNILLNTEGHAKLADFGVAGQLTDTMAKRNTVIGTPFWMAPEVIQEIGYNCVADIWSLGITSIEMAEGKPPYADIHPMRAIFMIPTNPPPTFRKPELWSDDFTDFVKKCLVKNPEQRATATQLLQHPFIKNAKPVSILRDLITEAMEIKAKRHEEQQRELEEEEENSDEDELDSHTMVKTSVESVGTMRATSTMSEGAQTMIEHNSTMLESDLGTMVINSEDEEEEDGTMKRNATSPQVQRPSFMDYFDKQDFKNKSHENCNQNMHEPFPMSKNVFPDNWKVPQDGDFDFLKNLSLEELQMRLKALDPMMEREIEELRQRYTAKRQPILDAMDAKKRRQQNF

[16] = target: MAP kinase-interacting serine/threonine-protein kinase 2 (Homo sapiens) (UniProt Q9HBH9); assay: Inhibition of MKNK2 (unknown origin) assessed as remaining activity at 1 uM by Kinome scan method relative to control
[17] = target: Phosphatidylinositol 4-phosphate 5-kinase type-1 gamma (Homo sapiens, UniProt O60331); assay: Inhibition of PIP5K1C (unknown origin) assessed as remaining activity at 1 uM by Kinome scan method relative to control
[18] = target: STE20/SPS1-related proline-alanine-rich protein kinase (Homo sapiens) (UniProt Q9UEW8); assay: Inhibition of STK39 (unknown origin) assessed as remaining activity at 1 uM by Kinome scan method relative to control
[19] = target: Serine/threonine-protein kinase PAK 3 (Homo sapiens) (UniProt O75914); assay: Inhibition of PAK3 (unknown origin) assessed as remaining activity at 1 uM by Kinome scan method relative to control
[20] = target: Dual specificity mitogen-activated protein kinase kinase 4 (Homo sapiens) (UniProt P45985); assay: Inhibition of MEK4 (unknown origin) assessed as remaining activity at 1 uM by Kinome scan method relative to control
Chain of Dual specificity mitogen-activated protein kinase kinase 4 (Homo sapiens) (P45985 whole entry): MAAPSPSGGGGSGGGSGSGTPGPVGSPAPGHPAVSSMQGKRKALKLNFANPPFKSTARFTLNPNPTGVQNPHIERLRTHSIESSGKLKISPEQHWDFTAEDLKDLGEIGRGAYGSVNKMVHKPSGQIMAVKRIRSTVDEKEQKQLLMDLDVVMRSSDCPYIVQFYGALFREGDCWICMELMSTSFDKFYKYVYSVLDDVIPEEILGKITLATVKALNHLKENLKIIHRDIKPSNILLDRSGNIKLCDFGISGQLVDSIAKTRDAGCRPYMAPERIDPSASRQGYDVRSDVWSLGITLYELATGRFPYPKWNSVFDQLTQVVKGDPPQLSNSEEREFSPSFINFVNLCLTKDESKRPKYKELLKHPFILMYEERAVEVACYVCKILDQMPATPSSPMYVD

[21] = target: Serine/threonine-protein kinase ULK3 (Homo sapiens) (UniProt Q6PHR2); assay: Inhibition of ULK3 (unknown origin) assessed as remaining activity at 1 uM by Kinome scan method relative to control
[22] = target: Ephrin type-A receptor 2 (Homo sapiens) (UniProt P29317); assay: Inhibition of EPHA2 (unknown origin) assessed as remaining activity at 1 uM by Kinome scan method relative to control
[23] = target: Vascular endothelial growth factor receptor 3 (Homo sapiens) (UniProt P35916); assay: Inhibition of FLT4 (unknown origin) assessed as remaining activity at 1 uM by Kinome scan method relative to control
[24] = target: Serine/threonine-protein kinase 26 (Homo sapiens, UniProt Q9P289); assay: Binding affinity to MST4 (unknown origin) assessed as dissociation constant
[25] = target: Calcium/calmodulin-dependent protein kinase type IV (Homo sapiens) (UniProt Q16566); assay: Inhibition of CAMK4 (unknown origin) assessed as remaining activity at 1 uM by Kinome scan method relative to control; in short: as §1
[26] = target: Ribosomal protein S6 kinase alpha-6 (Homo sapiens) (UniProt Q9UK32); assay: Inhibition of C-terminal kinase domain RSK4 (unknown origin) assessed as remaining activity at 1 uM by Kinome scan method relative to control
In short: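 Active-site-dependent competition-binding (KINOMEscan) panel of 468 kinases, test compound at 1 μM (from a 10 mM DMSO stock). Read-out is ctrl% = (test signal − positive control signal)/(negative control signal − positive control signal) × 100. DMSO is the negative control (100%) and a control compound is the positive control (0%). Lower ctrl% means tighter binding.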

[27] = Acute toxicity in wild-type mouse assessed as increase in Ki67-positive cells at 1 mg/kg,ip administrated twice daily for 1 to 7 days by Ki67 staining; assay type: organism-based, Liver; conditions: in vivo, time 1-7 day
In short: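 Wild-type mice were dosed once a day before two-thirds partial hepatectomy, then given vehicle or 1 mg/kg i.p. twice per day. Ki67-positive cells were counted in liver sections over postoperative days 1 to 7, n = 5; means ± SD, Student's t test.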

[28] = target: Rhodopsin kinase GRK1 (Homo sapiens) (UniProt Q15835); assay: Inhibition of GRK1 (unknown origin) assessed as remaining activity at 1 uM by Kinome scan method relative to control

Chain of Cyclin-dependent kinase-like 3 (Homo sapiens) (Q8IVW4 whole entry, looked up): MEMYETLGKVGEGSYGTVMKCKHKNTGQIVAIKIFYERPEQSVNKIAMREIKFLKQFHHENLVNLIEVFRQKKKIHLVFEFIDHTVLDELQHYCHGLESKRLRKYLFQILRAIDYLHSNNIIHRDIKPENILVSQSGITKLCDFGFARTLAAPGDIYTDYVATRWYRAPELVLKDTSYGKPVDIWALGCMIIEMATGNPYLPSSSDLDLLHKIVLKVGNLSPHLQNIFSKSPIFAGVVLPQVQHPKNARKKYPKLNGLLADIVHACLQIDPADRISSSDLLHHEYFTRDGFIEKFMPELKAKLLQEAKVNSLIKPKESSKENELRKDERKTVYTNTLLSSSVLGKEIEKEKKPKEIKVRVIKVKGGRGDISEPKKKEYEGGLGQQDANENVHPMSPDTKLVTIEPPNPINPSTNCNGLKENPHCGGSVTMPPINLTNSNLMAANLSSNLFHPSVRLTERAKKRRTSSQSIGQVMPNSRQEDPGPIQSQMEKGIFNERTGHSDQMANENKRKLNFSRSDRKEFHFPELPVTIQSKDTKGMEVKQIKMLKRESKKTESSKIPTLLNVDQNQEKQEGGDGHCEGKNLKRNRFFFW

CN1C(=O)c2sccc2N(C)c2nc(Nc3ccc(S(N)(=O)=O)cc3)ncc21
Activity [1]: 91% | Activity [2]: 100% | Activity [3]: 18% | Activity [4]: 86% | Activity [5]: 92% | Activity [6]: 100% | Activity [7]: 87% | Activity [8]: 100% | Activity [9]: 100% | IC50 [10]: 38.7 nM | inhibition [11]: Active | Activity [12]: 100% | Activity [13]: 14% | Activity [14]: 84% | IC50 [15]: 361 nM | Activity [16]: 59% | Activity [17]: 10% | Activity [18]: 86% | Activity [19]: 100% | Activity [20]: 100% | Activity [21]: 84% | Activity [22]: 99% | Activity [23]: 67% | Kd [24]: 16 nM | Activity [25]: 100% | Activity [26]: 93% | Activity [27]: Non-Toxic | Activity [28]: 94%
